According to ChEMBL document CHEMBL1155812, “Functionalized pyrrolidine inhibitors of human type II alpha-mannosidases as anti-cancer agents: optimizing the fit to the active site” (Bioorg Med Chem, 2008):
Calls of active or inactive are those of the source. The rule behind the calls is not given here.

Columns and labels:
[1] = Inhibition of jack bean alpha-mannosidase; parameters: species or system Canavalia ensiformis
In short: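 Jack bean enzyme (0.01–0.5 U/mL) preincubated 5 min at 20 °C with inhibitor, then reacted 20 min at 37 °C with increasing 4-nitrophenyl-α-D-mannopyranoside at pH 5.5. Stopped with 0.2 M borate pH 9.8; 4-nitrophenolate read at 410 nm. IC50 found graphically, or Ki and inhibition type from Lineweaver–Burk plots.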

[2] = Inhibition of drosophila golgi alpha-mannosidase 2
In short: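 It was preincubated 30 min at 20 °C with inhibitor added in DMSO, then given p-nitrophenyl α-mannopyranoside, all at 10% final DMSO and 20 °C. Timed aliquots were stopped with equal-volume 0.5 M sodium carbonate and read at A405. Ki was fitted by nonlinear regression on the linear portion of the time course.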

[3] = molecular target: T1, Lysosomal alpha-mannosidase (Homo sapiens, UniProt O00754); assay: Inhibition of alpha-mannosidase in human LNZ308 cells; format: cell-based
T1 sequence (O00754 whole entry): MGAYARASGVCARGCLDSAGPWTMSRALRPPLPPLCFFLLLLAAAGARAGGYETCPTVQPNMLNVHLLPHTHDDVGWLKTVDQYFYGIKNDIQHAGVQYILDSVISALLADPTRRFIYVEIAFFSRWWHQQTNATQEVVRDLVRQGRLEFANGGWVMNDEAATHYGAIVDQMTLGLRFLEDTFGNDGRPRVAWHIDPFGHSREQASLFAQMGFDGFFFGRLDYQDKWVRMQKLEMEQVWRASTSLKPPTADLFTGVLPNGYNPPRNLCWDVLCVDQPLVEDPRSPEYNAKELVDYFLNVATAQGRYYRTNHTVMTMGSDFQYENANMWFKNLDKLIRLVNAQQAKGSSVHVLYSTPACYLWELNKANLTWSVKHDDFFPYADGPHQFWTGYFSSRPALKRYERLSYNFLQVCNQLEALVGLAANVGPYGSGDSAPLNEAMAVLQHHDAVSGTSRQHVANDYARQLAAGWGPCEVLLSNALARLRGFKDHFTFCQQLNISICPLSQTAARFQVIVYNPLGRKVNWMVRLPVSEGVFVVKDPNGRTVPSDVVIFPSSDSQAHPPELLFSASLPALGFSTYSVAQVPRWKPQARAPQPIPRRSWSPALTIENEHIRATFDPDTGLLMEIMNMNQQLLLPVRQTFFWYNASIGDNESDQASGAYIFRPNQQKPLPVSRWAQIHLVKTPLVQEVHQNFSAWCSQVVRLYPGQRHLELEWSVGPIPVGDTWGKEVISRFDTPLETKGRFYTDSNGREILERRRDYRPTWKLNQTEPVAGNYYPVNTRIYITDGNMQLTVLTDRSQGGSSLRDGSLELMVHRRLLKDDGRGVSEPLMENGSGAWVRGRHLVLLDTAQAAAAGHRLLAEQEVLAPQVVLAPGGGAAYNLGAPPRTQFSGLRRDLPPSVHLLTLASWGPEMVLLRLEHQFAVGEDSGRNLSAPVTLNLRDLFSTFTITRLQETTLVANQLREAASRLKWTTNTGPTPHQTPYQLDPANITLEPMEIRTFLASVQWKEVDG
In short: (§1)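 Cell layers extracted in pH 5.0 phosphate buffer with 0.1% Triton X-100. Extracts were preincubated with increasing inhibitor concentrations (30 min, 37 °C), then given 4-methylumbelliferyl-α-D-mannopyranoside (150 µM final). Fluorescence increase (ex 360/em 460 nm) followed for 30 min at 37 °C. KM was determined first; IC50 and Ki were derived graphically. Swainsonine served as reference.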

[4] = molecular target: T1, Lysosomal alpha-mannosidase; assay: Inhibition of alpha-mannosidase in human LN18 cells; format: cell-based; in short: as §1
[5] = molecular target: T1, Lysosomal alpha-mannosidase; assay: Inhibition of alpha-mannosidase in human HCEC; format: cell-based; in short: as §1
LNZ308 [6] = assay: (§2) Growth inhibition of human LNZ308 cells after 24 hrs by MTT assay; format: functional, cell-based
In short: (§3)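 Cells seeded 2 days before in the same medium (glioblastoma lines in DMEM 4.5 g/l glucose, 5% FCS; HCEC with 10% FCS), then exposed to increasing concentrations for 24 h. MTT (5 mg/ml in PBS) was added without medium change for 2 h at 37 °C. Formazan was dissolved in isopropanol-HCl and read at 540 nm. Growth inhibition is the ratio of MTT reduction, treated to untreated. Triplicate wells.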

LN-18 = assay: (§4) Growth inhibition of human LN18 cells after 24 hrs by MTT assay; format: functional, cell-based; in short: as §3
[7] = Growth inhibition of human HCEC after 24 hrs by MTT assay; format: cell-based; details: for Activity: human, hcec; in short: as §3
[8] = Growth inhibition of human LNZ308 cells at 300 uM after 24 hrs by MTT assay; format: functional; details: LNZ308, 24 h, read-out: GI; in short: as §3
[9] = Growth inhibition of human LN18 cells at 300 uM after 24 hrs by MTT assay; format: functional; details: LN-18, 24 h, read-out: GI; in short: as §3
[10] = Growth inhibition of human HCEC at 300 uM after 24 hrs by MTT assay; format: cell-based; details: HCEC cells, read-out: GI; in short: as §3
[11] = Growth inhibition of melanoma cells; format: functional, cell-based; details: Melanoma tumor cell line
[12] = as §2; format: functional, cell-based; details: LNZ308, 24 h; in short: as §3
[13] = as §4; format: functional, cell-based; details: LN-18, 24 h; in short: as §3
LNZ308 [14] = assay: Decrease in incorporation of [3H]Mann into TCA-precipitable high molecular weight cellular molecule in human LNZ308 cells at 200 uM after 14 hrs; format: functional, cell-based
In short: (§5)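 Cells given 200 µM inhibitor together with [2,3,4,5-3H]-L-Leu or [2,6-3H]-D-Mann (0.4 µCi/ml final). LNZ308 were seeded 10 h before a 14 h exposure; HCEC were exposed for 6 h. Incorporation measured by 10% TCA precipitation, solubilization in 0.1 N NaOH and beta counting. The Mann/Leu ratio of decrease, treated vs. control, was calculated. Triplicate wells, means ± SD.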

HCEC = assay: Decrease in incorporation of [3H]Mann into TCA-precipitable high molecular weight cellular molecule in human HCEC at 200 uM after 6 hrs; format: functional, cell-based; in short: as §5

## O[C@H]1[C@H]2[C@H](O)CCCN2C[C@H]1O [TRIDOLGOSIR]
[1]
  IC50: 0.04 µM
  Ki: 0.155 µM
[2]
  IC50: 0.04 µM
  Ki: 0.02 µM
[3]
  IC50: 0.02 µM
[4]
  IC50: 0.05 µM
[5]
  IC50: 0.01 µM

## O=C1N[C@H](CN[C@@H](CO)c2ccccc2)[C@@H](O)[C@H]1O
[1]
  Ki: 4 µM
[3]
  IC50: 50 µM
[4]
  IC50: 350 µM
[5]
  IC50: 75 µM
LNZ308 [6]
  Activity: inactive
LN-18
  Activity: inactive
[7]
  Activity: Not Active

## OC[C@H](NC[C@H]1NC[C@H](O)[C@@H]1O)c1ccccc1
[2]
  IC50: 80 µM
  Ki: 67 µM
[3]
  IC50: 50 µM
  Ki: 41.5 µM
[4]
  IC50: 50 µM
  Ki: 32.5 µM
[5]
  IC50: 25 µM
  Ki: 23.3 µM

## CN1C(=O)[C@H](O)[C@H](O)[C@H]1CN[C@@H](CO)c1ccccc1
[1]
  Ki: 0.206 µM
[3]
  IC50: 0.5 µM
  Ki: 0.55 µM
[4]
  IC50: 2 µM
  Ki: 3.2 µM
[5]
  IC50: 0.5 µM
  Ki: 0.67 µM
LNZ308 [6]
  Activity: inactive
LN-18
  Activity: inactive
[7]
  Activity: Not Active

## O=C(OC[C@H](NC[C@H]1NC(=O)[C@H](O)[C@@H]1O)c1ccccc1)c1ccc(Br)cc1
[3]
  IC50: 150 µM
[4]
  IC50: 750 µM
[5]
  IC50: 75 µM
[8]
  inhibition of growth at 300 µM: 51%
[9]
  inhibition of growth at 300 µM: 59%
[10]
  inhibition at 24 h, 300 µM: 85%

## O=C(OC[C@H](NC[C@H]1NC[C@H](O)[C@@H]1O)c1ccccc1)c1ccc(Br)cc1
[3]
  IC50: 75 µM
[4]
  IC50: 200 µM
[5]
  IC50: 75 µM
[11]
  IC50: 125 µM

## CN1C(=O)[C@H](O)[C@H](O)[C@H]1CN[C@@H](COC(=O)c1ccc(Br)cc1)c1ccccc1
[3]
  IC50: 7.5 µM
[4]
  IC50: 75 µM
[5]
  IC50: 0.75 µM
[12]
  IC50: 175 µM
[13]
  IC50: 145 µM
[7]; Homo sapiens, HCEC
  IC50: 100 µM
LNZ308 [14]
  Activity: Active
HCEC
  Activity: Active
